ChEMBL document CHEMBL1152124, “Piperidine variations in search for non-imidazole histamine H(3) receptor ligands” (Bioorg Med Chem, 2008)

Key:
[1] = target: T1, Histamine H3 receptor (Homo sapiens, UniProt Q9Y5N1); experiment: Displacement of [125I]iodoproxyfan from human recombinant histamine H3 receptor expressed in CHO-K1 cells; format: cell-based
Summary of the method: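 Stably transfected CHO-K1 cells washed and harvested in PBS, homogenized in ice-cold 50 mmol/L Na2HPO4/KH2PO4 pH 7.5. Membranes pelleted at 23,000g. Membranes incubated 60 min at 25 °C with 25 pmol/L [125I]iodoproxyfan ± competitor, in triplicate. Stopped by ice-cold medium and filtration through PEI-soaked glass fibre filters; gamma counting. Nonspecific binding defined with imetit. Ki by Cheng-Prusoff; mean of at least triplicate experiments.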

[2] = system: Mus musculus; experiment: Antagonist activity at histamine H3 receptor in po dosed Swiss mouse cerebral cortex assessed as Ntau-methylhistamine level after 90 mins by radioimmunoassay; format: functional; settings: 1.5 h
Summary of the method: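 Swiss mice fasted 24 h, then dosed orally. Decapitated 90 min later; cerebral cortex homogenized in 10 vol ice-cold 0.4 M perchloric acid. Nτ-methylhistamine measured by radioimmunoassay. Response related to the maximal rise produced by ciproxifan 3 mg/kg po. At least triplicate experiments; ED50 calculated as mean with SEM.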

[3] = target: T1, Histamine H3 receptor; experiment: Displacement of [3H](R)-alpha-methylhistamine from human histamine H3 receptor expressed in rat C6 cells; format: cell-based
[4] = target: T1, Histamine H3 receptor

T1 sequence (Q9Y5N1 whole entry): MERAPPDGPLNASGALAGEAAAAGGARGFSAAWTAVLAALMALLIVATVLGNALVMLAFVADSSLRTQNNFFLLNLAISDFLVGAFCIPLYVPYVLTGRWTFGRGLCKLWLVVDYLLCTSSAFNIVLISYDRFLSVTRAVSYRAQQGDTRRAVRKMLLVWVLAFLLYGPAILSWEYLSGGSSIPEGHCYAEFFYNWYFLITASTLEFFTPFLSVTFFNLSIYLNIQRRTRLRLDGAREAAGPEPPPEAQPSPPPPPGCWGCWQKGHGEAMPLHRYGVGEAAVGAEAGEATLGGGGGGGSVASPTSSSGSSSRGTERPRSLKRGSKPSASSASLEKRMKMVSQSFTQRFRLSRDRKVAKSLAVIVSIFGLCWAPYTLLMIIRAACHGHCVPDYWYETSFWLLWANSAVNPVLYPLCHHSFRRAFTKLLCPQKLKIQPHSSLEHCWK

Ki ([1]; read-out: Ki) [nM]	SMILES	ED50 [2] [mg/kg]	further results
165	Clc1ccc(OCCCN2CCC(N3CCCCC3)CC2)cc1	> 20	
	c1ccc(COCCCc2c[nH]cn2)cc1 [PROXYFAN]	> 10	Ki ([1]; read-out: pKi (converted)): 2.51 nM
300	Cc1ccc(OCCN2CCC(N3CCCCC3)CC2)cc1		
164	FC(F)(F)c1cccc(OCCN2CCC(N3CCCCC3)CC2)c1		
274	CCCCC1CCN(CCCOCCCc2ccccc2)CC1	> 10	
132	COc1cccc(OCCN2CCC(N3CCCCC3)CC2)c1		
235	Clc1cccc(OCCN2CCC(N3CCCCC3)CC2)c1		
	C[C@H]1[C@H]2CC[C@H]3[C@@H]4CC=C5C[C@@H](N(C)C)CC[C@]5(C)[C@H]4CC[C@]23CN1C [CONESSINE]		Ki ([1]; read-out: pKi (converted)): 5.01 nM
	c1ccc(CCCOCCCN2CCCCC2)cc1	3.7	Ki [3]: 3.1 nM; Ki ([1]; read-out: pKi (converted)): 3.16 nM
560	c1ccc(CCCOCCCN2CCc3ccccc3C2)cc1	> 10	
393	c1ccc(CCCOCCCN2CCC3CCCCC3C2)cc1 (centres undefined)	> 10	
	CNC(=O)c1ccc(Oc2ccc3c(c2)CCN(C2CCC2)CC3)nc1		pKb [4]: 9.3
326	c1ccc(CCCOCCCN2CCC(Cc3ccccc3)CC2)cc1	> 10	
249	CCCC1CCN(CCCOCCCc2ccccc2)CC1	> 10	
	Clc1ccc(CCCOCCCN2CCCCC2)cc1 [PITOLISANT]	1.6	
176	Clc1ccc(OCCN2CCC(N3CCCCC3)CC2)cc1		
100	CC(C)(C)c1ccc(OCCCN2CCC(N3CCCCC3)CC2)cc1	> 20	
> 10000	COc1cccc(OCCCN2CCC(N3CCCCC3)CC2)c1	> 20	
